Data set [1] can be described thus: Cytotoxicity against human STF/293 cells assessed as reduction in cell viability at 2 to 10 uM after 24 hrs by fluorescein diacetate based assay. The format is toxicity. The conditions noted are these: hek293, 24 h.
A short description of data set [2]: Inhibition of Wnt signalling in human STF/293 cells assessed as suppression of TCF/beta-catenin-mediated transcriptional activity after 24 hrs by superTOPflash reporter gene assay. The settings on record: STF/293, 24 h. The format is cell-based.
Data set [3] can be described thus: Cytotoxicity against human STF/293 cells assessed as reduction in cell viability at 0.5 to 2 uM after 24 hrs by fluorescein diacetate based assay. The format is toxicity. The settings on record: hek293, 24 h.
Data set [4] in a line: Inhibition of Wnt signalling in human SW480 cells assessed as decrease in c-myc level after 24 hrs by Western blot analysis. Type of data set: cell-based. The procedure, abridged: (§1)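 SW480 colon cancer cells were treated, then whole, cytoplasmic and nuclear lysates were prepared. These were immunoblotted with anti-β-catenin and anti-c-myc antibodies. β-Actin served as the cytoplasmic fraction control and histone H1 as the nuclear fraction control.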
For orientation: Immunoblotting shows a protein as a band on a membrane.

Data set [5] is described as follows: Cytotoxicity against human STF/293 cells assessed as reduction in cell viability at 10 to 40 uM after 24 hrs by fluorescein diacetate based assay. The conditions noted are these: hek293, 24 h. The format is toxicity.
Data set [6] in a line: Inhibition of Wnt signalling in human SW480 cells assessed as decrease in beta-catenin level in nucleus at 20 to 60 uM after 24 hrs by Western blot analysis. Type of data set: cell-based. The essentials: as §1
Data set [7] is described as follows: Inhibition of Wnt signalling in human STF/293 cells assessed as decrease in PPARdelta levels after 24 hrs by Western blot analysis. Type of data set: cell-based. The procedure, abridged:
(§2)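 STF/293 cells were exposed to the test agent and lysed. Lysates were immunoblotted for β-catenin, c-myc and PPARδ, with β-actin as the protein loading control.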

Data set [8] can be described thus: Inhibition of Wnt signalling in human STF/293 cells assessed as decrease in beta-catenin levels after 24 hrs by Western blot analysis. Type of data set: cell-based. The procedure, abridged: as §2
The nature of data set [9]: Inhibition of Wnt signalling in human STF/293 cells assessed as decrease in c-myc levels after 24 hrs by Western blot analysis. The format is cell-based. The essentials:
as §2

Activity calls are given as the source filed them. The calls are words filed in the database; no cut-off is given here.

From ChEMBL document CHEMBL3868584, “Cerasoidine, a Bis-aporphine Alkaloid Isolated from Polyalthia cerasoides during Screening for Wnt Signal Inhibitors” (J Nat Prod, 2016) come the findings set out here.

A word on the IC50: it is the point on the concentration scale where inhibition reaches its midpoint. As for `COc1cc2c(cc1O)CCn1c-2cc2ccc(O)c(OC)c2c1=O`, the Activity result in data set [1] is listed as “Non-Toxic”. Moreover, the IC50 in data set [2] was determined as 8.7 µM.
As for `COc1cc2c(cc1OC)-c1cc3ccc(OC)c(OC)c3c(=O)n1CC2`, the Activity entry in data set [3] is listed as “Non-Toxic”. Further, the IC50 in data set [2] was 0.6 µM.
Regarding `COc1ccc2c(c1)C(=O)c1nccc3cc4c(c-2c13)OCO4` [ATHEROSPERMIDINE], the Activity result in data set [1] is “Non-Toxic”. Further, the IC50 in data set [2] came out at 7.1 µM.
Take `COc1ccc2c(c1)c(-c1c3c4c(cc5c(c4c4ccc(OC)cc14)OCO5)CCN3)c1c3c(cc4c(c32)OCO4)CCN1` [BIDEBILINE E]: in data set [4], the inhibition entry is “Dose-dependent effect”. Moreover, the Activity result in [5] is reported as “Non-Toxic”. Also, the inhibition entry in data set [6] was “Active”. The IC50 in [2] stood at 20.2 µM.
`O=C1c2ccccc2-c2c3c(cc4ccnc1c24)OCO3` [LIRIODENINE]: the inhibition result in data set [7], in data set [8] and in data set [9] was “Dose-dependent effect” in each case. The Activity entry in data set [3] is “Non-Toxic”. Besides, the 50% inhibitory concentration (IC50) in data set [2] was found to be 0.6 µM.
